In ChEMBL document CHEMBL4627411, “Novel Piperidinyl-Azetidines as Potent and Selective CCR4 Antagonists Elicit Antitumor Response as a Single Agent and in Combination with Checkpoint Inhibitors” (J Med Chem, 2020):
pIC50: −log10 of the molar value.

Tests used:
[1] = target: T1, C-C chemokine receptor type 4 (Homo sapiens, UniProt P51679); assay: Antagonist activity at human CCR4 expressed in rat chem-5 cells assessed as inhibition of CCL22-induced calcium flux measured at 2.5 secs time interval for 45 secs by calcium 6 dye-based FLIPR assay; format: functional, cell-based
T1 sequence (P51679 whole entry): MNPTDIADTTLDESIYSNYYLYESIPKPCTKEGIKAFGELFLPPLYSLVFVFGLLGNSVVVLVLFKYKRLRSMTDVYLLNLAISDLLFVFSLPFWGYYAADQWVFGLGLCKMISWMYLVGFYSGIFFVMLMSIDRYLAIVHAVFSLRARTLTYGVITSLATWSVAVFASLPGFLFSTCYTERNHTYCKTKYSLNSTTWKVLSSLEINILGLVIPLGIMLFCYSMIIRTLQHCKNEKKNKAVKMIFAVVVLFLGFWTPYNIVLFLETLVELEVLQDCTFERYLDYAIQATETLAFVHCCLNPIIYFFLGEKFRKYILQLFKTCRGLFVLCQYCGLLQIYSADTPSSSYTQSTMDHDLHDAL
Outline: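 Primary calcium flux assay for CCR4 antagonism, run in the absence of serum.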

[2] = Metabolic stability in rat hepatocytes assessed as parent compound remaining at 1 uM after 60 mins by LC-MS/MS analysis; format: ADME, cell-based, Hepatocyte; details: read-out: Stability
Outline: (§1)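 Hepatocytes (human or rat). Compound incubated for 60 min; value is % parent remaining.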

[3] = Metabolic stability in human hepatocytes assessed as parent compound remaining at 1 uM after 60 mins by LC-MS/MS analysis; format: ADME, cell-based, Hepatocyte; details: read-out: Stability; outline: as §1
[4] = Clearance in rat at 0.5 mg/kg, iv; format: ADME, organism-based; details: in vivo
Outline: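 Rat in vivo PK. Single IV dose of 0.5 mg/kg; clearance in mL/min/kg.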

[5] = Oral bioavailability in rat at 2 mg/kg; format: ADME, organism-based; details: in vivo
Outline: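 Rat in vivo PK. Oral dose of 2 mg/kg; %F derived.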

Cytochrome P450 3A4 = Cytochrome P450 3A4 (Homo sapiens, UniProt P08684); assay: Inhibition of CYP3A4 in human liver microsomes using midazolam hydrochloride as substrate incubated for 20 mins in presence of NADPH by LC-MS/MS analysis; format: ADME
Chain of Cytochrome P450 3A4 (P08684 whole entry): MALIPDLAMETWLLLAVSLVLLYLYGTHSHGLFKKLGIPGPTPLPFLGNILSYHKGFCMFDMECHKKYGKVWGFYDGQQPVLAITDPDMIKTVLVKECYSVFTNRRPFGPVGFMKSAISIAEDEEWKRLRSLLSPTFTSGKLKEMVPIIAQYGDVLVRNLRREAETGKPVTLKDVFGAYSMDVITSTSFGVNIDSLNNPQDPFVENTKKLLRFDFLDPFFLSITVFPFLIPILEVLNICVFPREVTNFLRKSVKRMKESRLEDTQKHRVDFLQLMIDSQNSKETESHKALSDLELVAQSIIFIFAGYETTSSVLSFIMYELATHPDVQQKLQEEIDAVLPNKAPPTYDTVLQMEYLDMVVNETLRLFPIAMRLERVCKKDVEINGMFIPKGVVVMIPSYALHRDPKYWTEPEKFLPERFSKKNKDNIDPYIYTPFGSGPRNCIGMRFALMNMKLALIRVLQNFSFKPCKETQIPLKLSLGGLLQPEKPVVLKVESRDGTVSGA

Cytochrome P450 2C9 = Cytochrome P450 2C9 (Homo sapiens, UniProt P11712); assay: Inhibition of CYP2C9 in human liver microsomes using diclofenac sodium salt as substrate incubated for 20 mins in presence of NADPH by LC-MS/MS analysis; format: ADME
Chain of Cytochrome P450 2C9 (P11712 whole entry): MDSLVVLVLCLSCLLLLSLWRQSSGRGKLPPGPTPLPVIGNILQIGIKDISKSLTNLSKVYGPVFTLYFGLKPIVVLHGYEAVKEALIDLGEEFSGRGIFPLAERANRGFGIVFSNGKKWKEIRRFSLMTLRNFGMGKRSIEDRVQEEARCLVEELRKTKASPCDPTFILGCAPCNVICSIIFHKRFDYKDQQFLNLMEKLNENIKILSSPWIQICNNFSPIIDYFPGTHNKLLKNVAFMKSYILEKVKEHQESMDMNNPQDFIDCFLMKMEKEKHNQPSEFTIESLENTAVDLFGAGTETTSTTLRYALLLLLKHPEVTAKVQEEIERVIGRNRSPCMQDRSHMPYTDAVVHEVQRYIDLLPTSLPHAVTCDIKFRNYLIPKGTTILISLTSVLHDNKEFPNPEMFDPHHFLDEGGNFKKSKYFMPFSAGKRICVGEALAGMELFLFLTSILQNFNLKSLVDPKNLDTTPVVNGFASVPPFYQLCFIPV

CYP3A4 = CYP3A4 (Homo sapiens, UniProt P08684); assay: Ratio of IC50 for time-dependent inhibition of CYP3A4 in human liver microsomes using midazolam hydrochloride as substrate in presence of NADPH to IC50 for time-dependent inhibition of CYP3A4 in human liver microsomes using midazolam hydrochloride as substrate absence of NADPH; details: probe midazolam hydrochloride, read-out: Ratio IC50
Chain of CYP3A4 (P08684 whole entry): as the sequence (P08684 whole entry) above

Cytochrome P450 2D6 = Cytochrome P450 2D6 (Homo sapiens, UniProt P10635); assay: Inhibition of CYP2D6 in human liver microsomes using bufuralol hydrochloride salt as substrate incubated for 20 mins in presence of NADPH by LC-MS/MS analysis; format: ADME
Chain of Cytochrome P450 2D6 (P10635 whole entry): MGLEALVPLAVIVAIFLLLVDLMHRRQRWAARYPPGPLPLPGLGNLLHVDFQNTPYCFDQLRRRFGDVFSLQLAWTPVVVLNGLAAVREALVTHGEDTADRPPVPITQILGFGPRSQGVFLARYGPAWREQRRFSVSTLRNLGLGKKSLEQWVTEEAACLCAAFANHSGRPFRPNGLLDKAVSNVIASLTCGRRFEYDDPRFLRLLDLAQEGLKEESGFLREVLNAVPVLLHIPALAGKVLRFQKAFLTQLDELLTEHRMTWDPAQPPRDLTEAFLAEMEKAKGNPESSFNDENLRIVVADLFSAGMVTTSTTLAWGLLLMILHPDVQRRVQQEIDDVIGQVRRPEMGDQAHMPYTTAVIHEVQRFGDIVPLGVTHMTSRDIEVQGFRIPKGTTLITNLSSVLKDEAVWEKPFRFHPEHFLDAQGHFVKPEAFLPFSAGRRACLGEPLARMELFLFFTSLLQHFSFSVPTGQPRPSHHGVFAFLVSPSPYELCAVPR

Cytochrome P450 = assay: Induction of CYP450 (unknown origin); format: ADME, protein assay; details: human
Cytochrome P450 1A2 = Cytochrome P450 1A2 (Homo sapiens, UniProt P05177); assay: Inhibition of CYP1A2 in human liver microsomes using phenacetin as substrate incubated for 20 mins in presence of NADPH by LC-MS/MS analysis; format: ADME
Chain of Cytochrome P450 1A2 (P05177 whole entry): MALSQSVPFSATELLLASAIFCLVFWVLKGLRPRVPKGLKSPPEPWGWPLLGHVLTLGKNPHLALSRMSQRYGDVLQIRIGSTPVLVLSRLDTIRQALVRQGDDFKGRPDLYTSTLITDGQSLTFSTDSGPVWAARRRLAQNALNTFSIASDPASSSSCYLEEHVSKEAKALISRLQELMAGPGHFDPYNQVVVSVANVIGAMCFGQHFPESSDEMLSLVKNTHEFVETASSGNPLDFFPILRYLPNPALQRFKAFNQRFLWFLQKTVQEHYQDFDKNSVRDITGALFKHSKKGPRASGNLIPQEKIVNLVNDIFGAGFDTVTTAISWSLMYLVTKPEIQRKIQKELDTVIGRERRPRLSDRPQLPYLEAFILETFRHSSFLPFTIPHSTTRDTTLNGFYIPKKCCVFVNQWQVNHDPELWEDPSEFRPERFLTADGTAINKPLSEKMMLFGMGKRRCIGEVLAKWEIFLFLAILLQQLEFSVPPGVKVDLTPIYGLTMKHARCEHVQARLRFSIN

Cytochrome P450 2C19 = Cytochrome P450 2C19 (Homo sapiens, UniProt P33261); assay: Inhibition of CYP2C19 in human liver microsomes using S-mephenytoin as substrate incubated for 20 mins in presence of NADPH by LC-MS/MS analysis; format: ADME
Chain of Cytochrome P450 2C19 (P33261 whole entry): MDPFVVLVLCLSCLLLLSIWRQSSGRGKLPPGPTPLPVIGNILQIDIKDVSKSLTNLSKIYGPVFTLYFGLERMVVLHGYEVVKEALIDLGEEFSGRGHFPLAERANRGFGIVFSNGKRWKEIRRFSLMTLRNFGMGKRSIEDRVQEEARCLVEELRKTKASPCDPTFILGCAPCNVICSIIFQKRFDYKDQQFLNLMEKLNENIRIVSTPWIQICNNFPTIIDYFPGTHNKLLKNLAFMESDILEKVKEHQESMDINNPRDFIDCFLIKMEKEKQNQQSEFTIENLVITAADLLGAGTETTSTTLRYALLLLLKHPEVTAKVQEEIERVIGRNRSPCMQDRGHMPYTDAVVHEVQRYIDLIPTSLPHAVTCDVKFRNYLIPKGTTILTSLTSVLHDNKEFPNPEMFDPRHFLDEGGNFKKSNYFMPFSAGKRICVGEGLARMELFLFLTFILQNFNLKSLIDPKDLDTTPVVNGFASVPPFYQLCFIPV

Row | Compound | pIC50 [1] | further results
1 | C[C@H](c1ccc(Cl)cc1Cl)n1nc(C#N)c2ncc(N3CC([C@H]4CCCN(CCC(=O)O)C4)C3)nc21 | 7.33 | –
2 | Cc1nn([C@H](C)c2ccc(Cl)cc2Cl)c2nc(N3CC([C@@H]4CCCN(CCS(N)(=O)=O)C4)C3)cnc12 | 6.34 | –
3 | C[C@H](c1ccc(Cl)cc1Cl)n1nc(C#N)c2ncc(N3CC([C@H]4CCCN(CCC(F)(F)F)C4)C3)nc21 | 6.43 | –
4 | Cc1nn([C@H](C)c2ccc(Cl)cc2Cl)c2nc(N3CC([C@H]4CCCN(CCS(N)(=O)=O)C4)C3)cnc12 | 7.08 | –
5 | Cc1nn([C@H](C)c2ccc(Cl)cc2Cl)c2nc(N3CC(CN(C)C)C3)cnc12 | 5.86 | –
6 | Cc1nn([C@H](C)c2ccc(Cl)cc2Cl)c2nc(N3CC([C@H]4CCCN(CCCC(=O)O)C4)C3)cnc12 | 7.16 | –
7 | Cc1nn([C@H](C)c2ccc(Cl)cc2Cl)c2nc(N3CC([C@H]4CCCN(CCS(C)(=O)=O)C4)C3)cnc12 | 7.11 | –
8 | Cc1nn([C@H](C)c2ccc(Cl)cc2Cl)c2nc(N3CC(C4CCCN(CCS(N)(=O)=O)C4)C3)cnc12 (stereo partly drawn) | 6.92 | –
9 | CCOC(=O)CN1CCCC(C2CN(c3cnc4c(C)nn([C@H](C)c5ccc(Cl)cc5Cl)c4n3)C2)C1 (stereo partly drawn) | 6.22 | –
10 | Cc1nn([C@H](C)c2ccc(Cl)cc2Cl)c2nc(N3CC(N4CCCCC4)C3)cnc12 | < 5.30 | –
11 | Cc1nn([C@H](C)c2ccc(Cl)cc2Cl)c2nc(N3CC([C@H]4CCCN(CCC(F)(F)F)C4)C3)cnc12 | 6.30 | –
12 | C[C@H](c1ccc(Cl)cc1Cl)n1nc(C(=O)O)c2ncc(N3CC([C@H]4CCCN(CCO)C4)C3)nc21 | < 5.30 | –
13 | Cc1nn([C@H](C)c2ccc(Cl)cc2Cl)c2nc(N3CC([C@H]4CCCN(CCC(N)=O)C4)C3)cnc12 | 7.38 | –
14 | Cc1nn([C@H](C)c2ccc(Cl)cc2Cl)c2nc(N3CC([C@H]4CCCN(CCCO)C4)C3)cnc12 | 7.43 | –
15 | C[C@H](c1ccc(Cl)cc1Cl)n1nc(C#N)c2ncc(N3CC([C@H]4CCCN(CC#N)C4)C3)nc21 | 5.83 | –
16 | CCN1CCC(C2CN(c3cnc4c(C)nn([C@H](C)c5ccc(Cl)cc5Cl)c4n3)C2)CC1 | < 5.30 | –
17 | C[C@H](c1ccc(Cl)cc1Cl)n1nc(C#N)c2ncc(N3CC([C@H]4CCCN(CC(=O)O)C4)C3)nc21 | 7.44 | –
18 | Cc1nn([C@H](C)c2ccc(Cl)cc2Cl)c2nc(N3CC([C@H]4CCCN(CCC(=O)O)C4)C3)cnc12 | 7.04 | –
19 | Cc1nn([C@H](C)c2ccc(Cl)cc2Cl)c2nc(N3CC([C@H]4CCCN(CCNS(=O)(=O)C(C)C)C4)C3)cnc12 | 7.51 | –

Now those with a higher pIC50 [1], led by results:

Row | pIC50 [1] | Compound | further results
20 | 8.22 | CC(=O)NCCN1CCC[C@H](C2CN(c3cnc4c(C)nn([C@H](C)c5ccc(Cl)cc5Cl)c4n3)C2)C1 | remaining at 1 h, 1 µM [2]: 68%; remaining at 1 h, 1 µM [3]: 94%; clearance [4]: 11 mL/min/kg; bioavailability [5]: 13%
21 | 7.60 | CNC(=O)c1nn([C@H](C)c2ccc(Cl)cc2Cl)c2nc(N3CC([C@H]4CCCN(CCO)C4)C3)cnc12 | –
22 | 7.64 | COC(=O)NCCN1CCC[C@H](C2CN(c3cnc4c(C)nn([C@H](C)c5ccc(Cl)cc5Cl)c4n3)C2)C1 | –
23 | 7.55 | C[C@H](c1ccc(Cl)cc1Cl)n1nc(C#N)c2ncc(N3CC([C@H]4CCCN(CCC#N)C4)C3)nc21 | –
24 | 7.54 | Cc1nn([C@H](C)c2ccc(Cl)cc2Cl)c2nc(N3CC([C@H]4CCCN(CCNS(C)(=O)=O)C4)C3)cnc12 | remaining at 1 h, 1 µM [2]: 53%; remaining at 1 h, 1 µM [3]: 85%; clearance [4]: 41.6 mL/min/kg; bioavailability [5]: 11%
25 | 7.66 | Cc1nn([C@H](C)c2ccc(Cl)cc2Cl)c2nc(N3CC([C@H]4CCCN(CCCS(C)(=O)=O)C4)C3)cnc12 | –
26 | 7.62 | Cc1nn([C@H](C)c2ccc(Cl)cc2Cl)c2nc(N3CC([C@H]4CCCN(CCO)C4)C3)cnc12 | pIC50 (Cytochrome P450 3A4): < 4.40; pIC50 (Cytochrome P450 2C9): < 4.40; IC50 shift (CYP3A4): 2.6; remaining at 1 h, 1 µM [2]: 62%; remaining at 1 h, 1 µM [3]: 87%; pIC50 (Cytochrome P450 2D6): < 4.40; Activity (Cytochrome P450): Not Active; clearance [4]: 32.3 mL/min/kg; pIC50 (Cytochrome P450 1A2): < 4.40; bioavailability [5]: 61%; pIC50 (Cytochrome P450 2C19): < 4.40
27 | 7.68 | C[C@H](c1ccc(Cl)cc1Cl)n1nc(C#N)c2ncc(N3CC([C@H]4CCCN(Cc5cnc[nH]5)C4)C3)nc21 | –
28 | 8.10 | C[C@H](c1ccc(Cl)cc1Cl)n1nc(C(N)=O)c2ncc(N3CC([C@H]4CCCN(CCO)C4)C3)nc21 | remaining at 1 h, 1 µM [2]: 95%; remaining at 1 h, 1 µM [3]: 95%; clearance [4]: 191 mL/min/kg; bioavailability [5]: 0%
29 | 7.74 | Cc1nn([C@H](C)c2ccc(Cl)cc2Cl)c2nc(N3CC([C@H]4CCCN(CCNC(=O)C(C)C)C4)C3)cnc12 | –
30 | 8.05 | C[C@H](c1ccc(Cl)cc1Cl)n1nc(C(=O)N(C)C)c2ncc(N3CC([C@H]4CCCN(CCO)C4)C3)nc21 | –
